Source: PubChem
CHRM5 agonist = CHRM5 agonism in calcium assay; P08912; CHO-K1 hM5 cells, Fluo-8 calcium fluorescence; 0% DMSO wells, 100% maximal acetylcholine response; activation, % at 3 µM; 0.19% of 360,000 active;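 active = activation above the run's mean over test compounds plus 3 SD, cut at about 23% in these data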;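 also: signal is peak over basal fluorescence ratio across the kinetic read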
M4 antag = CHRM4 antagonism in calcium assay; CHO-hM4 cells, ACh EC80, Fluo-8 calcium fluorescence; inhibition, % at 3 µM; 0.73% of 360,000 active;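 active = inhibition above its plate's cutoff, the mean inhibition of sample wells plus 3 SD, cut at about 27% in these data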
Target sequence (P08173 whole entry, looked up): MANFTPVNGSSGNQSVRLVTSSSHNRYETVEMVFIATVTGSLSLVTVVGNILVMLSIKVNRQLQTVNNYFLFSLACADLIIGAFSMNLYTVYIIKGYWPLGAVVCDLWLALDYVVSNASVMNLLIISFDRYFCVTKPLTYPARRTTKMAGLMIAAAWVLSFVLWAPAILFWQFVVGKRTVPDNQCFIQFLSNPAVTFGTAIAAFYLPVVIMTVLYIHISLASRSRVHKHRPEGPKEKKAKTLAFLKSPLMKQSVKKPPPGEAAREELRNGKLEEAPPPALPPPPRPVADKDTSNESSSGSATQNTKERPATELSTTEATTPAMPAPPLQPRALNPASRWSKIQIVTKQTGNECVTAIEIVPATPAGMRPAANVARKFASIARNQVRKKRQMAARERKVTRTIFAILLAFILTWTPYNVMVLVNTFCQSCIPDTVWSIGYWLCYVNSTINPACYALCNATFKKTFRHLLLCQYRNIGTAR
CHRM4 PAM = positive allosteric modulators of human muscarinic M4 receptor. P08173. 0.4% of 360,000 active. activation, % at 3 µM. CHO-K1 hM4/Gqi5, Fluo-8 calcium fluorescence, ACh EC20; 0% = ACh EC20, 100% = maximal ACh;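 active = activation above its plate's cutoff, the mean activation of sample wells plus 3 SD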
CHRM4 agonist = CHRM4 agonism in calcium assay | CHO-K1 hM4/Gqi5, Fluo-8 calcium fluorescence; vehicle 0%, full acetylcholine response 100% | activation, % at 3 µM | P08173 | AID 624127 | 0.14% of 360,000 active;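 active = activation above the run mean over all test wells plus 3 SD, cut at about 32% in these data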;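 also: peak over basal fluorescence ratio per well then scaled between controls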
CHRM5 PAM = potentiates acetylcholine response at human M5 receptor. CHO-K1 hM5, Fluo-8 calcium, ACh EC20 PAM; 0% = ACh EC20, 100% = ACh EC100. P08912. AID 624038. 0.3% of 360,000 active. activation, % at 3 µM;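 active = activation above the run cutoff, the mean activation of all test compounds plus 3 SD, cut at about 18% in these data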
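System: CHO-K1 cell line with stable human muscarinic M5 receptor expression | Also added: EC20 acetylcholine as agonist stimulus | Compound: One concentration, 3 µM final (nominal) | Timing: Fluo-8 loading 80 min at 37 °C plus 30 min room temperature | Measured by: Fluo-8 calcium dye fluorescence, kinetic read | Read-out basis: % activation, ACh-normalized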
CHRM5 antagonist = CHRM5 antagonism in calcium assay; P08912; CHO-hM5 cells, Fluo-8 calcium fluorescence, ACh EC80; AID 624040; inhibition, % at 3 µM; 0.59% of 360,000 active;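 active = inhibition above a per-plate cutoff, the mean of that plate's test compounds plus 3 SD, cut at about 27% in these data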
Large screens that a line does not name were inactive. Hits are enriched below; roughly 1.8% of the tested compounds scored in any of these assays.

O=C(NCc1ccco1)c1cccc(NS(=O)(=O)c2ccccc2F)c1	CHRM5 PAM 19
O=[N+]([O-])c1cccc(/C=N/Nc2nnc(-c3ccccc3)c(-c3ccccc3)n2)c1	CHRM4 PAM 34
COc1ccc(CNC(=O)c2ccc(-c3c(C)noc3C)c3ccoc23)cc1OC	none
COC(=O)c1ccccc1COc1cccn2c(N(C)C(=O)CCC3CCCC3)c(C)nc12	none
Cc1cc(C(=O)CSc2nc3ccccc3[nH]2)c(C)n1CC1CCCO1 (configuration not stated)	M4 antag 66, CHRM4 agonist 35, CHRM5 antagonist 60
CC(=O)[C@@]1(O)CCC2C3C=CC4=CC(=O)CC[C@]4(C)C3CC[C@@]21C (some centres not stated)	none
CC(=O)Nc1ccc(CN2CCN(C3CCCC3)C(CCO)C2)cc1 (configuration not stated)	M4 antag 35
CC(Oc1ccc(Cl)cc1)C(=O)Nc1cccc(S(=O)(=O)N2CCCC2)c1 (configuration not stated)	none
CCN(C(=O)CN1C(=O)NC2(CCCC2)C1=O)c1nc2c(C)cccc2s1	none
CC1(C(=O)Nc2ccc3[nH]ncc3c2)CCN1C(=O)C1(c2ccccc2)CC1 (configuration not stated)	none
CC1=C(C(=O)N2CCCCCC2)CC(CC(=O)NC2CCCC2)C(=O)N1Cc1ccccc1 (configuration not stated)	none
Cc1nc2ccccn2c1C(=O)NNS(=O)(=O)c1ccc(C(C)(C)C)cc1	CHRM5 antagonist 28
Cc1nn(CC(=O)NCCN2CCCCC2C)c(=O)c2cc(-c3ccccc3)nn12 (configuration not stated)	CHRM5 PAM 32
Cc1ccc(C2=N/C(=C/N3CCOCC3)C(=O)O2)cc1	CHRM5 PAM 38.4
O=C(Nc1ccc(S(=O)(=O)N2CCOCC2)cc1)c1cc(-c2cc(Cl)ccc2O)n[nH]1	CHRM5 antagonist 29
Cc1cccc(C(=O)NC(=S)NNC(=O)COc2c(C)cccc2C)c1	CHRM4 PAM 23
O=C(c1ccc2c(c1)OCO2)C1CCCN(Cc2ccccc2OC(F)F)C1 (configuration not stated)	M4 antag 40.4
O=C(C(=Cc1ccccc1)CN1CCCCC1)c1ccccc1	M4 antag 29.4
CC(=O)CC(=O)Nc1ccn(-c2ccccc2)n1	CHRM5 PAM 20
CCC1CCCCN1CCNS(=O)(=O)c1ccc2c(c1)oc(=O)n2C (configuration not stated)	M4 antag 29.2
O=C(O)/C=C/c1ccc([N+](=O)[O-])o1	none
CN1CCC(OC(c2ccccc2)c2ccccc2)CC1	M4 antag 80, CHRM5 antagonist 96
Cc1noc(C)c1S(=O)(=O)Nc1ccc2c(c1)CC(=O)N([C@H](C)CO)C[C@H](C)[C@H](CN(C)S(=O)(=O)c1ccc(F)cc1)O2	M4 antag 59
Cc1occc1C(=O)N/N=C/C=C/c1ccc(N(C)C)cc1	none
COc1ccc(C)c2sc(N(CCCN(C)C)C(=O)c3ccc4c(c3)OCCO4)nc12	M4 antag 54.3, CHRM4 PAM 67.0
CCOc1ncccc1C(=O)Nc1cc(S(=O)(=O)N2CCOCC2)ccc1N1CCCC1	none
COc1ccc(NS(=O)(=O)c2ccc(-c3coc(C)n3)cc2)cc1	none
Cc1oc2c(CN3CCOCC3)c(O)ccc2c(=O)c1-c1ccc(Br)cc1	M4 antag 38
O=C1/C(=C\c2cc([N+](=O)[O-])ccc2O)SC(=S)N1Cc1ccc(Cl)cc1	M4 antag 30, CHRM5 antagonist 28
CCNC(=O)c1cc2c(c(-c3cccc(-c4cc5ccccc5o4)c3)n1)[C@H](CCO)N(C(=O)NC(C)C)C2	M4 antag 29
CC(C)(C)NC(=O)C(c1cc2ccccc2o1)n1c(-c2ccc(-c3ccccc3)cc2)nc2ccccc21 (configuration not stated)	none
Cc1c(C(=O)NCc2ccc(C(F)(F)F)cc2)sc(=O)n1Cc1cccc(F)c1	CHRM5 agonist 49.7, M4 antag 29.5, CHRM4 agonist 54.0, CHRM5 antagonist 31.7
CC(C)NC(=O)Cc1ccc(Br)cc1	none
CC(C)NC(=O)N1c2ccccc2Sc2ccccc21	none
CCCCCCCCCn1c2c(c(=N)c3c1CCC3)CCCC2	M4 antag 63, CHRM5 antagonist 58
O=C1NC2(Nc3ccccc31)C(=O)Nc1ccc(Br)cc12 (configuration not stated)	CHRM5 antagonist 98.5
COc1ccc(C/C(C)=N/NC(=O)c2cccnc2)cc1	CHRM4 PAM 33, CHRM5 PAM 19
O=C(CN1C(=O)NC2(CCCCC2)C1=O)Nc1cccc2ncccc12	CHRM4 PAM 24
CCOc1ccc(/C=C2/SC(=S)N(C(C(=O)O)c3ccccc3)C2=O)cc1OCC (configuration not stated)	none
Cc1cccc(NC(=O)CSCC(=O)NNC(=O)c2ccoc2C)c1	CHRM4 PAM 23
COCCN1C(=O)c2ccccc2C1c1nnnn1Cc1ccccc1 (configuration not stated)	none
CCC1(c2ccc(F)cc2)NC(=O)N(CC(=O)N2CCc3ccccc32)C1=O (configuration not stated)	CHRM5 agonist 38
COc1cccc(/C=C2\C(=O)C(=O)c3ccccc32)c1	M4 antag 31.0
COC(=O)c1ccc(C(=O)N2CCCC(C)(C(=O)NS(=O)(=O)C3CC3)C2)cc1 (configuration not stated)	none
Cc1cc(C)c(-c2csc(NC(=O)c3cc([N+](=O)[O-])ccc3N3CCOCC3)n2)c(C)c1	M4 antag 36.1
Cc1ccc(S(=O)(=O)c2ccc(C)cc2)cc1	none
CC(C)Nc1nc(NCCN2CCNC2=O)c2sccc2n1	none
O=C(NCc1ccccc1)c1cc(C2CCCCN2C(=O)c2cccs2)on1 (configuration not stated)	none
Nc1nnn(CC(=O)N/N=C/c2cccc3ccccc23)n1	CHRM5 PAM 18.1
CCCNC(=O)c1nnsc1S(=O)(=O)c1ccc(Cl)cc1	M4 antag 65
CCCCC(=O)N(C)c1c(CC)nc2c(OCc3ccccc3C)cccn12	none
O=C1C(F)=CC(COC(c2ccccc2)(c2ccccc2)c2ccccc2)OC1n1cc(F)c(=O)[nH]c1=O (configuration not stated)	M4 antag 34.2
CCc1cccc(C)c1NC(=O)COC(=O)Cc1ccccc1	none
